For 21 compounds, viability, differential viability (reversal) and inhibition results are on record in PubChem BioAssay.

The nature of assay [1]: HUVEC growth inhibition – cell-based, human, primary screen (AID 575;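 active = viability at or below 30% in both replicate assays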;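 also: 100% = median of untreated cell wells with 0.1% DMSO on each plate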). To be noted: HUVEC proliferation, CellTiter-Glo luminescence, 72 h; at 10 µM; stronger effect = lower value. The procedure, abridged: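 Assay system: primary human umbilical vein endothelial cells / Buffer or medium: endothelial basal medium with 2% FBS plus growth supplements / Compound dosing: one dose, 10 µM final, 0.1% DMSO / Timing: 72 h treatment at 37 °C / Signal: CTG luminescence / Benchmarks: 32 DMSO-only cell-control wells (high), 32 MePR drug-control wells (low) per plate / Plate: collagen-coated 384-well format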

Assay [2] is described as follows: growth inhibitors of H69AR lung tumor, primary screen, human, duplicate replicates (AID 580;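 active = viability at or under a set limit in both replicates, limit being median viability minus 3 SD, cut at about 48% in these data, passing the limit was not always enough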;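 also: 100% = mean luminescence of untreated wells and 0% = no signal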). To be noted: H69AR lung tumor cells viability, ATP luminescence, 72 h; at 10 µM; stronger effect = lower value.
A short description of assay [3]: reversal of MRP1-mediated doxorubicin resistance, pilot screen, H69AR cells, doxorubicin co-treatment (AID 601;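 active = viability loss from added drug above about 55%, and viability with drug at most 40%, in both replicates, limit read from the data, passing the limit was not always enough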). To be noted: CellTiter-Glo, 72 h, at 10 µM; for differential viability (reversal): stronger effect = higher value.
A short description of assay [4]: 384-well plate pilot, post-Golgi transport modulator project, inhibition of yeast transport mutant growth (AID 636). The following applies: absorbance 615 nm, about 18 h, stronger effect = higher value.
Assay [5] in a line: growth suppression of yeast trafficking mutant, preliminary HTS, modulators of trafficking downstream of Golgi apparatus project, 1536-format plate, OD 615 nm (AID 637; in the data active = inhibition above about 30%). The following applies: yeast transport mutant growth, absorbance 615 nm, 18 h; stronger effect = higher value.
The mark [6] stands for this setting: H69AR cells + 2 uM doxorubicin, measured here: viability with 2 uM doxorubicin, stronger effect = lower value.
[7] abbreviates: H69AR cells, compound alone cytotoxicity.

The source made the active and inactive calls. Rule as the data show it, unless noted: active = inhibition above about 31%; inactive = the rest.

As to `CCOc1cc(C)c(C(C)C)cc1S(=O)(=O)N1CCN(C)CC1`, the viability in assay [1] was 96.1% (inactive); in assay [2], 96.2% (inactive); in assay [3] (setting [6]), 93.2%; in assay [3] (setting [7]), 96.2%. Further, the differential viability (reversal) in assay [3] (H69AR cells + 2 uM doxorubicin) was 2.99% (inactive). For the same compound, the inhibition in assay [4] is 1.84% (inactive); in assay [5] it was -5.71% (inactive).

Consider `CCn1c(=N)n(CC(=O)C23CC4CC(CC(C4)C2)C3)c2ccccc21`, for which the viability in assay [1] was 4.87% (active); in assay [2] it was 83.1% (inactive); in assay [3] (setting [6]) it was 83.2%; in assay [3] (setting [7]) it was 83.1%. Further, the differential viability (reversal) in assay [3] (H69AR cells + 2 uM doxorubicin) was -0.145% (inactive). The inhibition in assay [4] is -5.27% (inactive); in assay [5], 15.3% (inactive).

As for `N#CC1=C(SCc2ccccc2)NC(=O)C(C#N)C12CCCC2` (configuration not stated), the viability in assay [1] was 72.7% (inactive); in assay [2], 83.1% (inactive); in assay [3] (setting [6]) it was 92.9%; in assay [3] (setting [7]) it was 83.1%. Moreover, the differential viability (reversal) in assay [3] (H69AR cells + 2 uM doxorubicin) is -9.75% (inactive). The values for the inhibition in assay [4] and in assay [5] were -5% (inactive) and 1.9% (inactive), respectively.

Turning to `Cc1ccnc(NC(=O)Nc2ccc(F)cc2)c1`, the viability was 99.9% (inactive) in assay [1], 104% (inactive) in assay [2], 91.2% in assay [3] (setting [6]) and 104% in assay [3] (setting [7]). Also, the differential viability (reversal) in assay [3] (H69AR cells + 2 uM doxorubicin) is 12.9% (inactive). Moreover, the inhibition in assay [4] is -2.08% (inactive); in assay [5], -8.41% (inactive).

Turning to `CCN(C(=O)c1c(-c2ccccc2)noc1C)c1ccccc1`, the viability is 100% (inactive) in assay [1], 93.8% (inactive) in assay [2], 84.3% in assay [3] (setting [6]) and 93.8% in assay [3] (setting [7]). Besides, the differential viability (reversal) in assay [3] (H69AR cells + 2 uM doxorubicin) is 9.52% (inactive). Also, the inhibition is -1.18% (inactive) in assay [4] and 14.9% (inactive) in assay [5].

As to `COc1ccc2c(c1)c1c(n2C(C)=O)C(OC(C)=O)=NCC1`, the viability in assay [1] is 92.4% (inactive); in assay [2], 87.4% (inactive); in assay [3] (setting [6]) it was 87.5%; in assay [3] (setting [7]), 87.4%. Further, the differential viability (reversal) in assay [3] (H69AR cells + 2 uM doxorubicin) is -0.05% (inactive). The inhibition is -5.39% (inactive) in assay [4] and 5.71% (inactive) in assay [5].

On to `CC(=O)Nc1cccc(NC(=O)CSc2nnnn2C)c1`, for which the viability in assay [1] was 115% (inactive); in assay [2], 106% (inactive); in assay [3] (setting [6]) it was 95.9%; in assay [3] (setting [7]) it was 106%. Moreover, the differential viability (reversal) in assay [3] (H69AR cells + 2 uM doxorubicin) was 10.2% (inactive). Besides, the inhibition in assay [4] is -5.39% (inactive); in assay [5] it was 0.95% (inactive).

Regarding `CN(C)c1cccc(N=C2C=C(N3CCOCC3)CC(C)(C)C2)c1`, the viability in assay [1] was 106% (inactive); in assay [2] it was 91.8% (inactive); in assay [3] (setting [6]) it was 93.7%; in assay [3] (setting [7]), 91.8%. For the same compound, in assay [3] (H69AR cells + 2 uM doxorubicin), the differential viability (reversal) is -1.85% (inactive). The inhibition in assay [4] is -1.04% (inactive); in assay [5], -8.41% (inactive).

As for `O=C(CP(=O)(c1ccccc1)c1ccccc1)N1CCCCC1`, the viability was 111% (inactive) in assay [1], 106% (inactive) in assay [2], 86.9% in assay [3] (setting [6]) and 106% in assay [3] (setting [7]). Further, in assay [3] (H69AR cells + 2 uM doxorubicin), the differential viability (reversal) was 19% (inactive). Moreover, the inhibition in assay [4] was -3.51% (inactive); in assay [5] it was 6.83% (inactive).

With `O=P1(O)C=C(c2ccccc2)NC(c2ccccc2)=C1`, the viability in assay [1] is 108% (inactive); in assay [2], 91.7% (inactive); in assay [3] (setting [6]), 96.1%; in assay [3] (setting [7]), 91.7%. Also, the differential viability (reversal) in assay [3] (H69AR cells + 2 uM doxorubicin) was -4.4% (inactive). Further, the values for the inhibition in assay [4] and in assay [5] were -4.93% (inactive) and 0.48% (inactive), respectively.

For the compound `Cn1c(Cc2csc(N)n2)nnc1SCC(=O)NC1CCCCC1`, the viability in assay [1] was 112% (inactive); in assay [2], 96.8% (inactive); in assay [3] (setting [6]), 103%; in assay [3] (setting [7]), 96.8%. Besides, the differential viability (reversal) in assay [3] (H69AR cells + 2 uM doxorubicin) was -5.84% (inactive). Also, the inhibition is 0.92% (inactive) in assay [4] and -0.63% (inactive) in assay [5].

Turning to `CCOC(=O)CN(C)Cc1c[nH]c2ccccc12`, the viability in assay [1] is 80.4% (inactive); in assay [2], 87.1% (inactive); in assay [3] (setting [6]), 98.7%; in assay [3] (setting [7]), 87.1%. In addition, in assay [3] (H69AR cells + 2 uM doxorubicin), the differential viability (reversal) was -11.6% (inactive). The inhibition is -4.47% (inactive) in assay [4] and 7.14% (inactive) in assay [5].

In the case of `Cc1ccc(N2CC(C(=O)Nc3ccc4c(c3)OCO4)CC2=O)cc1` (configuration not stated), the viability was 101% (inactive) in assay [1], 99.6% (inactive) in assay [2], 87.6% in assay [3] (setting [6]) and 99.6% in assay [3] (setting [7]). The differential viability (reversal) in assay [3] (H69AR cells + 2 uM doxorubicin) is 12% (inactive). For the same compound, the inhibition was -3.25% (inactive) in assay [4] and -0.79% (inactive) in assay [5].

Consider `CC(CN1CCCCC1)OC(=O)c1ccc(Cl)cc1Cl` (configuration not stated), for which the viability is 96.7% (inactive) in assay [1], 92.9% (inactive) in assay [2], 85.9% in assay [3] (setting [6]) and 92.9% in assay [3] (setting [7]). Further, the differential viability (reversal) in assay [3] (H69AR cells + 2 uM doxorubicin) was 7.05% (inactive). In addition, the inhibition in assay [4] is 0.53% (inactive); in assay [5], -3.65% (inactive).

Consider `O=C(NCC1CCCO1)c1cccc(N2CCCC2=O)c1` (configuration not stated), for which the viability in assay [1] is 90% (inactive); in assay [2], 90.2% (inactive); in assay [3] (setting [6]) it was 91%; in assay [3] (setting [7]) it was 90.2%. In assay [3] (H69AR cells + 2 uM doxorubicin), the differential viability (reversal) was -0.795% (inactive). Moreover, the inhibition in assay [4] is -5.47% (inactive); in assay [5] it was 1.9% (inactive).

With `CCN(CC)c1ccc2c(c1)C(=O)N(C)C2=O`, the viability is 71.6% (inactive) in assay [1], 84.6% (inactive) in assay [2], 82.4% in assay [3] (setting [6]) and 84.6% in assay [3] (setting [7]). Besides, in assay [3] (H69AR cells + 2 uM doxorubicin), the differential viability (reversal) is 2.22% (inactive). Moreover, the inhibition in assay [4] is -0.66% (inactive); in assay [5], 1.9% (inactive).

As for `CNCCC(Oc1ccc(C(F)(F)F)cc1)c1ccccc1` (configuration not stated), the viability was 54.1% (inactive) in assay [1], 58.5% (inactive) in assay [2], 65.2% in assay [3] (setting [6]) and 58.5% in assay [3] (setting [7]). The differential viability (reversal) in assay [3] (H69AR cells + 2 uM doxorubicin) is -6.63% (inactive). Also, the inhibition in assay [4] was 2.47% (inactive); in assay [5] it was -3% (inactive).

Take `O=C(O)CCc1ccc(-c2ccccc2)n1CC(=O)O`: the viability was 88.9% (inactive) in assay [1], 93% (inactive) in assay [2], 91.1% in assay [3] (setting [6]) and 93% in assay [3] (setting [7]). Further, the differential viability (reversal) in assay [3] (H69AR cells + 2 uM doxorubicin) is 1.87% (inactive). The inhibition is -1.43% (inactive) in assay [4] and 12.5% (inactive) in assay [5].

With `CCC1Cc2c(nc3c4c(nc(N5CCOCC5)c(C#N)c24)NC(C)=N3)O1` (configuration not stated), the viability was 94% (inactive) in assay [1], 88.3% (inactive) in assay [2], 81.5% in assay [3] (setting [6]) and 88.3% in assay [3] (setting [7]). Besides, in assay [3] (H69AR cells + 2 uM doxorubicin), the differential viability (reversal) was 6.83% (inactive). The inhibition in assay [4] was -2.99% (inactive); in assay [5] it was 4.76% (inactive).

Regarding `COc1ccc(C(=O)N2CCOCC2)cc1Br`, the viability in assay [1] was 116% (inactive); in assay [2], 101% (inactive); in assay [3] (setting [6]), 95%; in assay [3] (setting [7]) it was 101%. The differential viability (reversal) in assay [3] (H69AR cells + 2 uM doxorubicin) is 5.83% (inactive). Also, the inhibition in assay [4] was -2.24% (inactive); in assay [5] it was -4.92% (inactive).

As for `Cn1c(SCC(=O)Nc2cccc3ccccc23)nc(O)cc1=O`, the viability is 88.3% (inactive) in assay [1], 89.7% (inactive) in assay [2], 95.4% in assay [3] (setting [6]) and 89.7% in assay [3] (setting [7]). The differential viability (reversal) in assay [3] (H69AR cells + 2 uM doxorubicin) was -5.66% (inactive). Besides, the inhibition is -4.67% (inactive) in assay [4] and -0.79% (inactive) in assay [5].
